Laboratory results as given in ChEMBL document CHEMBL3286239, “Synthesis and biological evaluation of novel naphthalene compounds as potential antidepressant agents” (Eur J Med Chem, 2014).
Activity calls are given as the source filed them. The rule behind the calls is not given here.

Columns and labels:
PC-12 [1] = assay: Neuroprotective activity against rat PC12 cells assessed as protection against corticosterone- induced lesion at 1.25 uM after 1 day by MTT assay; format: functional
Summary of the method: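 Low-differentiated PC12 cells at 1×10^4/well in DMEM with 5% heat-inactivated horse serum and 10% FBS for 24 h. Then 200 μM corticosterone plus compound at 1.25 μM for 1 day. MTT 0.5 mg/ml final for 4 h, formazan in DMSO, A570. Protection rate = (A_drug − A_corticosterone)/A_corticosterone ×100; mean ± S.D. of six independent experiments.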

[2] = (§1) Cytotoxicity against human HEK293 cells as inhibition of cell viability at 80 uM after 24 hrs by MTT assay; format: cell-based; conditions: HEK293 cells, read-out: INH
Mus musculus [3] = assay: Antidepressant-like activity in C57 mouse assessed as reduction in immobility time at 32 mg/kg, ip administered from day 2 to 15 measured on 2nd and 15th day 30 mins after drug challenge by forced swim test; format: functional; conditions: route intraperitoneal
Summary of the method: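 Male C57 mice (20–24 g), 10 per group. Day 1: 15 min pre-swim in a cylinder (20 cm diameter) with 15 cm water at 22–25 °C. Days 2–15: daily i.p. 32 mg/kg in 30% β-cyclodextrin. On days 2 and 15, a 6 min swim 30 min after dosing. Immobility (speed <20 mm/s) scored over the last 4 min from video. Mean ± S.D.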

PC-12 [4] = assay: Neurorestorative activity against H2O2-induced oxidant injury in rat PC12 cells assessed as restorative rate at 20 uM measured after 48 hrs pretreated with 200 uM H2O2 for 1 hr by MTT assay; format: functional
Summary of the method: (§2)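 PC12 cells at 1×10^4/well in DMEM with 10% FBS and 5% horse serum for 24 h. Exposed to 200 μM H₂O₂ for 1 h, washed twice with PBS, then compound (10, 20 or 40 μM) in DMEM for 48 h. MTT 0.5 mg/ml final for 4 h, DMSO solubilization, A570. Restoration rate from absorbance relative to injured control; mean ± S.D. of six independent experiments.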

PC-12 [5] = assay: Neurorestorative activity against H2O2-induced oxidant injury in rat PC12 cells assessed as restorative rate at 40 uM measured after 48 hrs pretreated with 200 uM H2O2 for 1 hr by MTT assay; format: functional; summary of the method: as §2
[6] = Cytotoxicity against human L02 cells as inhibition of cell viability at 80 uM after 24 hrs by MTT assay; format: cell-based; conditions: for cytotoxicity at 24 h, 80 µM: L02 cells, read-out: INH
PC-12 [7] = assay: Neurorestorative activity against H2O2-induced oxidant injury in rat PC12 cells assessed as restorative rate at 10 uM measured after 48 hrs pretreated with 200 uM H2O2 for 1 hr by MTT assay; format: functional; summary of the method: as §2
Mus musculus [8] = assay: Toxicity in C57 mouse assessed as increase in spontaneous locomotor activity at 32 mg/kg, ip for 14 days by open field test; format: organism-based; design: dose 32 mg/kg, route intraperitoneal; conditions: in vivo, 336 h
Summary of the method: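 Male C57 mice (20–24 g), 10 per group, 12 h light/dark cycle, food and water ad libitum. Dosed i.p. at 32 mg/kg daily for 14 days, then total distance travelled measured in an open field arena.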

PC-12 [9] = assay: Neuroprotective activity against corticosterone- induced morphological change in rat PC12 cells assessed as decrease in shrunk axons at 1.25 uM after 24 hrs by inverted microscopic analysis; format: functional, cell-based
Summary of the method: (§3)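 PC12 cells seeded at 1×10^6 cells/mL and grown 1 d. Exposed to corticosterone 0.2 mM with or without drug at 1.25 μM for 24 h. Photographed by inverted microscope in three random fields per group. Cells with shrunk axons and cycloid shape counted as injured, normal neuron-like cells counted separately, using computer-assisted image analysis.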

HEK293 = assay: as §1; format: cell-based; conditions: hek293, 24 h, 80 µM
PC-12 [10] = assay: Neuroprotective activity against corticosterone- induced morphological change in rat PC12 cells assessed as decrease in cycloid shape at 1.25 uM after 24 hrs by inverted microscopic analysis; format: functional, cell-based; summary of the method: as §3

Compound	Activity (PC-12 [1])	cytotoxicity at 24 h, 80 µM [2]	inhibition in vivo at 32 mg/kg (Mus musculus [3])	Activity (PC-12 [4])	Activity (PC-12 [5])	cytotoxicity at 24 h, 80 µM [6]	Activity (PC-12 [7])	Activity (Mus musculus [8])	inhibition (PC-12 [9])	Activity (HEK293)	inhibition (PC-12 [10])	Activity ([6]; l02, 24 h, 80 µM)
CC#C[C@]1(O)CC[C@H]2[C@@H]3CCC4=CC(=O)CCC4=C3[C@@H](c3ccc(N(C)C)cc3)C[C@@]21C [MIFEPRISTONE]	31.1%											
COc1ccc2cccc(CCNC(=O)C3CN(C(=O)c4ccco4)C3)c2c1	38.8%	26.4%	36.2%	inactive	inactive	3.2%	inactive					
COc1ccc2cccc(CCNC(=O)C3CN(C(C)=O)C3)c2c1	inactive	6.2%		0.6%	1%	2.3%	inactive					
CCC(=O)N1CC(C(=O)NCCc2cccc3ccc(OC)cc23)C1	inactive	11.2%		inactive	7.5%	2.9%	inactive					
COc1ccc2cccc(CCNC(C)=O)c2c1 [AGOMELATINE]	26.2%		8.4%	2.7%	inactive		inactive	85.3%				
COc1ccc2cccc(CCNC(=O)C3CN(C(=O)c4cc([N+](=O)[O-])cc([N+](=O)[O-])c4)C3)c2c1	inactive	11.1%		1.7%	inactive	15.8%	inactive					
COc1ccc2cccc(CCNC(=O)C3CN(C(=O)c4ccccc4)C3)c2c1	inactive	11.9%		6.6%	4.6%	3.8%	2.9%					
COc1ccc2cccc(CCNC(=O)C3CN(C(=O)C(F)(F)F)C3)c2c1	43.5%		58.4%	inactive	inactive	2.6%	inactive	88.5%	Active	Non-toxic	Active	
COc1ccc2cccc(CCNC(=O)C3CN(C(=O)c4ccc(C(F)(F)F)cc4)C3)c2c1	14.6%	24.6%		inactive	inactive	7.9%	inactive					
COc1ccc2cccc(CCNC(=O)C3CN(S(=O)(=O)N(C)C)C3)c2c1	inactive	4.6%		2.1%	inactive	7.4%	inactive					
COc1ccc2cccc(CCNC(=O)C3CN(C(=O)c4ccc(Cl)cc4)C3)c2c1	39.2%	11.8%	49.1%	inactive	4.7%	5.9%	0.3%		Active		Active	
COc1ccc2cccc(CCNC(=O)C3CN(S(=O)(=O)c4ccc(Cl)cc4)C3)c2c1	25.3%	21.5%		4.5%	6.8%	33.6%	4.6%					
CNCCC(Oc1ccc(C(F)(F)F)cc1)c1ccccc1 (stereo unspecified) [FLUOXETINE]	19.7%		50.7%	inactive	inactive		2.8%	66.4%				
COc1ccc2cccc(CCNC(=O)C3CN(S(=O)(=O)c4ccc(C)cc4)C3)c2c1	inactive	3.6%		inactive	inactive	2.7%	inactive					
COc1ccc2cccc(CCNC(=O)C3CN(C(=O)OCc4ccccc4)C3)c2c1	inactive	1%		6.6%	7.3%	12.1%	3.2%					
COc1ccc2cccc(CCNC(=O)C3CN(C(=O)c4ccncc4Cl)C3)c2c1	inactive	17.3%		inactive	2.1%	4.8%	inactive					
COc1ccc(C(=O)N2CC(C(=O)NCCc3cccc4ccc(OC)cc34)C2)cc1	inactive	8.9%		inactive	inactive	7.8%	inactive					
COc1ccc2cccc(CCNC(=O)C3CN(C(=O)N(C)C)C3)c2c1	inactive	2.5%		1.2%	4.3%		inactive					Non-toxic
COc1ccc2cccc(CCNC(=O)C3CN(C(=O)c4ccc(C#N)cc4)C3)c2c1	25.8%	17.5%		inactive	inactive	1%	inactive					
COc1ccc(OC)c(C(=O)N2CC(C(=O)NCCc3cccc4ccc(OC)cc34)C2)c1	22.3%	33.4%		inactive	inactive	1.3%	inactive					
COc1ccc2cccc(CCNC(=O)C3CN(C(=O)c4ccccn4)C3)c2c1	inactive	31.8%		inactive	inactive	11.2%	0.7%					
COc1ccc2cccc(CCNC(=O)C3CN(S(C)(=O)=O)C3)c2c1	1.4%	8.5%		inactive	3.7%	4.4%	0.9%					
COc1cc(OC)cc(C(=O)N2CC(C(=O)NCCc3cccc4ccc(OC)cc34)C2)c1	inactive	13.1%		2.1%	inactive	13.1%	inactive					
